Test results as given in ChEMBL document CHEMBL1138354, “2-(2'-((dimethylamino)methyl)-4'-(fluoroalkoxy)-phenylthio)benzenamine derivatives as serotonin transporter imaging agents” (J Med Chem, 2007).
pKi: −log10 of the molar value.

What was measured:
[1] = Partition coefficient, log P at pH 7.4; type: physicochemical; settings: octanol/water
[2] = molecular target: Sodium-dependent dopamine transporter (Homo sapiens, UniProt Q01959); assay: Displacement of [125I]N-(3'-iodopropen-2'yl)-2-beta-carbomethoxy-3-beta-(4-chlorophenyl)tropane from DAT expressed in LLCPK1 cells; type: cell-based, LLC-PK1
How it was run: (§1)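 Membrane homogenates from LLC-PK1 cells, each line overexpressing one transporter. Membranes (30–80 μg protein) in 50 mM Tris-HCl pH 7.4, 120 mM NaCl, 5 mM KCl, 0.1% BSA. Radioligands: 0.09 nM for SERT, 0.06 nM for DAT, 0.06 nM for NET. Competitor at 8–10 concentrations, 10⁻¹⁰ to 10⁻⁵ M. Incubated 1 hr at room temperature. Filtered on PEI-presoaked glass fiber and gamma counted. Ki from nonlinear regression, n = 3.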

[3] = molecular target: Sodium-dependent serotonin transporter (Homo sapiens, UniProt P31645); assay: Displacement of [125I]5-iodo-2-[[2,2-[(dimethylamino)methyl]phenyl]thio]benzyl alcohol from SERT expressed in LLCPK1 cells; type: cell-based, LLC-PK1; how it was run: as §1
[4] = molecular target: Sodium-dependent noradrenaline transporter (Homo sapiens, UniProt P23975); assay: Displacement of [125I]iodonisoxetine from NET expressed in LLCPK1 cells; type: cell-based, LLC-PK1; how it was run: as §1
Nucleic Acid [5] = assay: Ratio of drug level in hypothalamus to cerebellum in rat after 120 mins; type: ADME, tissue-based; settings: in vivo, 2 h
How it was run: (§2)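 Rats, 3 per group, given ¹⁸F tracer (10–100 μCi, 0.2 ml sterile water with 1 mg/mL BSA) into the femoral vein under isoflurane. Brain regions, including hypothalamus, striatum and cerebellum, dissected, weighed and counted. % dose/g calculated against a 1% diluted aliquot of the dose. Region/cerebellum ratio is region %dose/g divided by cerebellum %dose/g. SD of the ratio propagated from both means and SDs.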

Brain [6] = assay: Biodistribution in iv dosed rat brain after 30 mins; type: ADME, organism-based; settings: in vivo, 0.5 h
How it was run: (§3)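 [18F]-labeled tracer was given to rats under isoflurane anesthesia: 0.2 ml sterile water with 1 mg/mL BSA and 10–100 μCi, into the femoral vein. Three rats per group. Animals were killed by cervical dislocation under anesthesia at the stated time. Organs were removed, weighed and counted. Uptake was calculated as percent dose against a 1% aliquot of the injected dose counted alongside.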

Brain [7] = assay: Biodistribution in iv dosed rat brain after 120 mins; type: ADME, organism-based; settings: in vivo, 2 h; how it was run: as §3
Nucleic Acid [8] = assay: Ratio of drug level in hypothalamus to cerebellum in rat after 30 mins; type: ADME, tissue-based; settings: in vivo, 0.5 h; how it was run: as §2

Chain of Sodium-dependent noradrenaline transporter (P23975 whole entry): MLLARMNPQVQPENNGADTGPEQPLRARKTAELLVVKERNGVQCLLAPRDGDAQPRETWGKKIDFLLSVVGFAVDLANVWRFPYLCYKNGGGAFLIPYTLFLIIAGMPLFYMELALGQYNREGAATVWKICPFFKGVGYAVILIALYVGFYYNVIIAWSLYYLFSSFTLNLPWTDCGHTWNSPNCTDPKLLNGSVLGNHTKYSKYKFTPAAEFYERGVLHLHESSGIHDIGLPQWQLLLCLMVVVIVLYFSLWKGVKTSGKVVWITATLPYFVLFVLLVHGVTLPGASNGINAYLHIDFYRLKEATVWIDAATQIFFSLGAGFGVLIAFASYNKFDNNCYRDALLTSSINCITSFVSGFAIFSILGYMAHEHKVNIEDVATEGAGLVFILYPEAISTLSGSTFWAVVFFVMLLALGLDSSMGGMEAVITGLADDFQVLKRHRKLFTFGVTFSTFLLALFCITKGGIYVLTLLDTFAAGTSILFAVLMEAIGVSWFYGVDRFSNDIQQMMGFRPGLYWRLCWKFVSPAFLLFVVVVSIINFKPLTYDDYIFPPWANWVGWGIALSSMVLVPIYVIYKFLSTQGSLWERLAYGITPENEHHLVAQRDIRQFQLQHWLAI
Chain of Sodium-dependent serotonin transporter (P31645 whole entry): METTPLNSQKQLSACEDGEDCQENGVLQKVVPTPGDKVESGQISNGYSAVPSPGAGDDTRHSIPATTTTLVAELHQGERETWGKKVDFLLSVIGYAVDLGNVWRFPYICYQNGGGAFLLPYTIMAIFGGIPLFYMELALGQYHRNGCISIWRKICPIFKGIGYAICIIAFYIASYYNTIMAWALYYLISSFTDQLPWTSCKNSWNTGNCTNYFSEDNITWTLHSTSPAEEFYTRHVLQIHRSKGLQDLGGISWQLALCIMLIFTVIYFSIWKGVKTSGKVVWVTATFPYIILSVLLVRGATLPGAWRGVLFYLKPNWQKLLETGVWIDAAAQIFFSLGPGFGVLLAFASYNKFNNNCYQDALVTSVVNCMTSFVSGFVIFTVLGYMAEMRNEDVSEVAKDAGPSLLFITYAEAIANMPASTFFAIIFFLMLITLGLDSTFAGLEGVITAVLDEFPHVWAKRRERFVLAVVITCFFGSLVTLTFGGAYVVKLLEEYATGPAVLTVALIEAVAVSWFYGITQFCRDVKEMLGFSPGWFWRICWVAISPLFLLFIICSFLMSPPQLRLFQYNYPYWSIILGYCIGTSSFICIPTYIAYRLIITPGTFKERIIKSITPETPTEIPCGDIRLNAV
Chain of Sodium-dependent dopamine transporter (Q01959 whole entry): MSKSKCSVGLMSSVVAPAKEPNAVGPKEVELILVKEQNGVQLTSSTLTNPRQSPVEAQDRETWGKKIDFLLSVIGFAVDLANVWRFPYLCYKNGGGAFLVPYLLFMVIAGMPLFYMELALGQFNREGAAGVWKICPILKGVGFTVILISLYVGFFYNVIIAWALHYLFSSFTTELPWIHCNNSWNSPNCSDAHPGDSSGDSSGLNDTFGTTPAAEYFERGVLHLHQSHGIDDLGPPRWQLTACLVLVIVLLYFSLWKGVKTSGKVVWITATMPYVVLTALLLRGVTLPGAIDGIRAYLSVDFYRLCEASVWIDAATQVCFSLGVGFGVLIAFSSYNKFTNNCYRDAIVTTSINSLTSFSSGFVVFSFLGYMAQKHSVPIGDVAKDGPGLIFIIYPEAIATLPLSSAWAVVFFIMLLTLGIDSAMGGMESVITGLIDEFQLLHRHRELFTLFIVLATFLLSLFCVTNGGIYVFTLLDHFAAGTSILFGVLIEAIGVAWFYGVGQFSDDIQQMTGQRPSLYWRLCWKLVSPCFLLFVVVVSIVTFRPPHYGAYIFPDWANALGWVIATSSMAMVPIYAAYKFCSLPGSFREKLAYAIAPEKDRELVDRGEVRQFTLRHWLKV

| SMILES | logD [1] | pKi [2] | pKi [3] | pKi [4] | Ratio (Nucleic Acid [5]) | Drug uptake (Brain [6]) | Drug uptake (Brain [7]) | Ratio (Nucleic Acid [8]) |
| --- | --- | --- | --- | --- | --- | --- | --- | --- |
| CN(C)Cc1cc(OCCC[18F])ccc1Sc1ccc(F)cc1N | 2.65 |  |  |  |  |  |  |  |
| CN(C)Cc1cc(OCCC[18F])ccc1Sc1ccc(Br)cc1N | 3.3 |  |  |  |  |  |  |  |
| CN(C)Cc1cc(OCC[18F])ccc1Sc1ccc(Cl)cc1N | 2.71 |  |  |  |  |  |  |  |
| CN(C)Cc1cc(OCCCO)ccc1Sc1ccccc1N |  | 6.35 | 8.89 | 8.15 |  |  |  |  |
| CN(C)Cc1cc(OCCO)ccc1Sc1ccccc1N |  | 6.45 | 8.96 | 7.96 |  |  |  |  |
| CN(C)Cc1cc(OCC[18F])ccc1Sc1ccc(F)cc1N | 2.47 |  |  |  |  |  |  |  |
| CN(C)Cc1cc(OCCCO)ccc1Sc1ccc(Br)cc1N |  | < 6.00 | 9.68 | 6.55 |  |  |  |  |
| CN(C)Cc1cc(OCCF)ccc1Sc1ccc(Br)cc1N |  | < 6.00 | 10.30 | 6.94 | 3.7 | 1.88 %ID | 2.16 %ID | 2.04 |
| CN(C)Cc1cc(OCCF)ccc1Sc1ccc(Cl)cc1N |  | 6.07 | 10.52 | 7.01 | 3.77 | 1.72 %ID | 1.46 %ID | 2.36 |
| CN(C)Cc1cc(OCCCF)ccc1Sc1ccccc1N |  | 6.52 | 8.85 | 7.92 | 7.67 | 1.23 %ID | 0.59 %ID | 3.5 |
| CN(C)Cc1cc(OCCF)ccc1Sc1ccccc1N |  | 6.47 | 9.60 | 8.12 | 7.83 | 1.85 %ID | 0.63 %ID | 3.79 |
| CN(C)Cc1cc(OCCCF)ccc1Sc1ccc(Br)cc1N |  | < 6.00 | 9.82 | < 6.00 | 4.17 | 1.12 %ID | 1.15 %ID | 1.93 |
| COc1ccc(Sc2ccccc2N)c(CN(C)C)c1 |  | 6.24 | 8.30 | 7.85 |  |  |  |  |
| CN(C)Cc1cc(O)ccc1Sc1ccccc1N |  | 6.18 | 7.77 | 7.48 |  |  |  |  |
| CN(C)Cc1cc(OCCF)ccc1Sc1ccc(F)cc1N |  | < 6.00 | 10.00 | 7.43 | 4.34 | 2.23 %ID | 2.57 %ID | 2.78 |
| CN(C)Cc1cc(OCCC[18F])ccc1Sc1ccccc1N | 2.54 |  |  |  |  |  |  |  |
| CN(C)Cc1cc(OCCO)ccc1Sc1ccc(F)cc1N |  | < 6.00 | 8.92 | 7.25 |  |  |  |  |
| CN(C)Cc1cc(OCCCF)ccc1Sc1ccc(F)cc1N |  | < 6.00 | 9.02 | 7.02 | 4.36 | 1.43 %ID | 1.32 %ID | 2.66 |
